From ChEMBL document CHEMBL1944507, “Structure-activity relationships for amide-, carbamate-, and urea-linked analogues of the tuberculosis drug (6S)-2-nitro-6-{[4-(trifluoromethoxy)benzyl]oxy}-6,7-dihydro-5H-imidazo[2,1-b][1,3]oxazine (PA-824)” (J Med Chem, 2012)
In brackets after ≈: the same amount, converted by molar mass.

Key:
[1] = Kinetic solubility of the compound in water at pH 7 by HPLC analysis; assay type: physicochemical; conditions: read-out: Kinetic_solubility
[2] = Metabolic stability of the compound in human liver microsomes assessed as compound remaining after 1 hr; assay type: ADME, Microsome; conditions: read-out: Stability
In short: (§1)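 Pooled human or CD-1 mouse liver microsomes incubated with compound for 1 h. Percentage of compound remaining calculated from analyte/internal standard peak area ratios.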

[3] = Metabolic stability of the compound in CD-1 mouse liver microsomes assessed as compound remaining after 1 hr; assay type: ADME, Microsome; conditions: read-out: Stability; in short: as §1
[4] = test system: Mycobacterium tuberculosis; assay: Antimicrobial activity against Mycobacterium tuberculosis infected in BALB/c mouse assessed as fold reduction in lung CFU at 100 mg/kg, po administered 11 days after post infection qd for 5 days per week for 3 weeks relative to PA-824; assay type: functional
In short: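 Groups of 7 M. tb-infected BALB/c mice dosed orally at 100 mg/kg daily, 5 days/week for 3 weeks, starting on day 11 postinfection. Readout is the average lung CFU reduction in treated mice divided by the average CFU reduction in mice given the reference nitroimidazooxazine.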

[5] = AUC (0 to infinity) in CD-1 mouse plasma at 40 mg/kg, po; assay type: ADME, organism-based; set-up: dose 40 mg/kg, route oral, time infinity
In short: (§2)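 CD-1 mice given a single oral dose of 40 mg/kg, suspended in 0.5% carboxymethylcellulose/0.08% Tween 80 in water. Plasma and lung samples quantified by LC-MS/MS. AUC extrapolated to infinity. Lung/plasma ratio is lung AUC divided by plasma AUC.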

[6] = Cmax in CD-1 mouse plasma at 40 mg/kg, po; assay type: ADME, organism-based; set-up: dose 40 mg/kg, route oral; in short: as §2
[7] = Half life in CD-1 mouse plasma at 40 mg/kg, po; assay type: ADME, organism-based; set-up: dose 40 mg/kg, route oral; in short: as §2
[8] = AUC (0 to infinity) in CD-1 mouse lung at 40 mg/kg, po; assay type: ADME, organism-based; set-up: dose 40 mg/kg, route oral, time infinity; in short: as §2
[9] = Cmax in CD-1 mouse lung at 40 mg/kg, po; assay type: ADME, organism-based; set-up: dose 40 mg/kg, route oral; in short: as §2
[10] = Ratio AUC (0 to infinity) in CD-1 mouse lung to AUC (0 to infinity) in CD-1 mouse plasma at 40 mg/kg, po; assay type: ADME, organism-based; set-up: dose 40 mg/kg, route oral; conditions: read-out: Ratio AUC; in short: as §2
[11] = test system: Mycobacterium tuberculosis; assay: Antimicrobial activity against Mycobacterium tuberculosis infected in BALB/c mouse assessed as fold reduction in lung CFU at 100 mg/kg, po administered 70 days after post infection qd for 5 days per week for 3 weeks relative to OPC-67683; assay type: functional
In short: (§3)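 Chronic infection model in M. tb-infected BALB/c mice: oral dosing at 100 mg/kg daily, 5 days/week for 3 weeks, beginning about 70 days postinfection. Result expressed as fold lung CFU reduction relative to the reference drug.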

[12] = Half life in CD-1 mouse lung at 40 mg/kg, po; assay type: ADME, organism-based; set-up: dose 40 mg/kg, route oral; in short: as §2
[13] = test system: Mycobacterium tuberculosis; assay: Antimicrobial activity against Mycobacterium tuberculosis infected in BALB/c mouse assessed as fold reduction in lung CFU at 100 mg/kg, po administered 70 days after post infection qd for 5 days per week for 3 weeks; assay type: functional; in short: as §3
[14] = test system: Mycobacterium tuberculosis; assay: Antimicrobial activity against Mycobacterium tuberculosis infected in chronic BALB/c mouse infection model assessed as fold reduction in lung CFU at 100 mg/kg, po dministered 50 days after post infection qd for 5 days per week for 3 weeks; assay type: functional
[15] = Octanol-water partition coefficient, log P of the compound by shake-flask method; assay type: physicochemical
In short: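 Octanol-water partition coefficient measured by the shake-flask method.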

[16] = Thermodynamic solubility of the compound at pH 1; assay type: physicochemical; conditions: buffer, read-out: Therm_solubility
[17] = Thermodynamic solubility of the compound at pH 7.4; assay type: physicochemical; conditions: buffer, read-out: Therm_solubility
[18] = Plasma protein binding in human at 10 uM; assay type: ADME, cell-free; conditions: read-out: PPB (converted)
In short: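 Human plasma protein binding measured by equilibrium dialysis, with overnight incubation of compound at 10 μM containing 1% DMSO.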

[19] = test system: Salmonella typhimurium; assay: Induction of mutagenesis in Salmonella Typhimurium TA98 in absence of rat liver S9 fraction by Ames test; assay type: toxicity, organism-based; conditions: salmonella enterica subsp. enterica serovar typhimurium
In short: (§4)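 MicroAmes reverse mutation screen in Salmonella TA98 and TA100, preincubated with and without rat liver S9, at 0.25-250 μg/well.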

[20] = test system: Salmonella typhimurium; assay: Induction of mutagenesis in Salmonella Typhimurium TA98 in presence of rat liver S9 fraction by Ames test; assay type: toxicity, organism-based; conditions: salmonella enterica subsp. enterica serovar typhimurium; in short: as §4
[21] = test system: Salmonella typhimurium; assay: Induction of mutagenesis in Salmonella Typhimurium TA100 in absence of rat liver S9 fraction by Ames test; assay type: toxicity, organism-based; conditions: salmonella enterica subsp. enterica serovar typhimurium; in short: as §4
[22] = test system: Salmonella typhimurium; assay: Induction of mutagenesis in Salmonella Typhimurium TA100 in presence of rat liver S9 fraction by Ames test; assay type: toxicity, organism-based; conditions: salmonella enterica subsp. enterica serovar typhimurium; in short: as §4

## O=C(N[C@@H]1COc2nc([N+](=O)[O-])cn2C1)c1ccc(OC(F)(F)F)cc1
[1]
  solubility kinetic: 109 µg/mL (≈ 293 µM)

## CN(C(=O)c1ccc(OC(F)(F)F)cc1)[C@@H]1COc2nc([N+](=O)[O-])cn2C1
[1]
  solubility kinetic: 17 µg/mL (≈ 44 µM)

## O=[N+]([O-])c1cn2c(n1)OC[C@@H](NS(=O)(=O)c1ccc(OC(F)(F)F)cc1)C2
[1]
  solubility kinetic: 6.1 µg/mL (≈ 14.9 µM)

## CN([C@@H]1COc2nc([N+](=O)[O-])cn2C1)S(=O)(=O)c1ccc(OC(F)(F)F)cc1
[1]
  solubility kinetic: 15 µg/mL (≈ 35.5 µM)

## O=C(CN[C@@H]1COc2nc([N+](=O)[O-])cn2C1)c1ccc(OC(F)(F)F)cc1
[1]
  solubility kinetic: 21 µg/mL (≈ 54.4 µM)

## O=C(Nc1ccc(OC(F)(F)F)cc1)N[C@@H]1COc2nc([N+](=O)[O-])cn2C1
[1]
  solubility kinetic: 93 µg/mL (≈ 240 µM)

## O=C(N[C@@H]1COc2nc([N+](=O)[O-])cn2C1)OCc1ccc(-c2ccc(OC(F)(F)F)cc2)cc1
[1]
  solubility kinetic: 0.67 µg/mL (≈ 1.4 µM)

## O=C(Nc1cccc(-c2ccc(OC(F)(F)F)cc2)c1)N[C@@H]1COc2nc([N+](=O)[O-])cn2C1
[1]
  solubility kinetic: 3 µg/mL (≈ 6.47 µM)
[2]
  remaining at 1 h: 86%
[3]
  remaining at 1 h: 88%
[4]
  fold change (FC): <0.01

## O=C(Nc1ccc(-c2ccc(OC(F)(F)F)cc2)cc1)N[C@@H]1COc2nc([N+](=O)[O-])cn2C1
[1]
  solubility kinetic: 0.17 µg/mL (≈ 0.367 µM)
[2]
  remaining at 1 h: 91%
[3]
  remaining at 1 h: 90%
[5]
  AUC(0-inf): 6610 ng·h/mL
[6]
  Cmax: 480 ng/mL
[7]
  half-life: 6.3 h
[8]
  AUC(0-inf): > 60000 ng·h/mL
[9]
  Cmax: 4700 ng/mL
[10]
  Kp: > 9
[4]
  fold change (FC): 1

## O=C(NCc1ccc(-c2ccc(OC(F)(F)F)cc2)cc1)N[C@@H]1COc2nc([N+](=O)[O-])cn2C1
[1]
  solubility kinetic: 0.94 µg/mL (≈ 1.97 µM)

## O=C(Nc1cccc(-c2ccc(OC(F)(F)F)cc2)c1)O[C@@H]1COc2nc([N+](=O)[O-])cn2C1
[1]
  solubility kinetic: 0.07 µg/mL (≈ 0.151 µM)
[2]
  remaining at 1 h: 88%
[3]
  remaining at 1 h: 93%
[4]
  fold change (FC): 3.4

## O=C(Nc1cccc(-c2ccc(C(F)(F)F)nc2)c1)O[C@@H]1COc2nc([N+](=O)[O-])cn2C1
[1]
  solubility kinetic: 5.8 µg/mL (≈ 12.9 µM)
[2]
  remaining at 1 h: 89%
[3]
  remaining at 1 h: 80%
[4]
  fold change (FC): 0.02

## O=C(Nc1ccc(-c2ccc(OC(F)(F)F)cc2)cc1)O[C@@H]1COc2nc([N+](=O)[O-])cn2C1
[2]
  remaining at 1 h: 100%
[3]
  remaining at 1 h: 98%
[5]
  AUC(0-inf): 44900 ng·h/mL
[6]
  Cmax: 520 ng/mL
[7]
  half-life: 62.3 h
[8]
  AUC(0-inf): > 136000 ng·h/mL
[9]
  Cmax: 6900 ng/mL
[10]
  Kp: > 3
[4]
  fold change (FC): 5
[11]
  fold change (FC): 0.35

## O=C(NCc1ccc(-c2ccc(OC(F)(F)F)cc2)cc1)O[C@@H]1COc2nc([N+](=O)[O-])cn2C1
[1]
  solubility kinetic: 0.34 µg/mL (≈ 0.711 µM)

## O=C(O[C@@H]1COc2nc([N+](=O)[O-])cn2C1)N1CC[C@H](Oc2ccc(OC(F)(F)F)cc2)C1
[1]
  solubility kinetic: 21 µg/mL (≈ 45.8 µM)

## O=C(O[C@@H]1COc2nc([N+](=O)[O-])cn2C1)N1CCC(Oc2ccc(C(F)(F)F)nc2)CC1
[1]
  solubility kinetic: 94 µg/mL (≈ 206 µM)

## CN(Cc1ccc(OC(F)(F)F)cc1)C1CCN(C(=O)O[C@@H]2COc3nc([N+](=O)[O-])cn3C2)CC1
[1]
  solubility kinetic: 11 µg/mL (≈ 22 µM)

## O=C(COc1ccc(-c2ccc(OC(F)(F)F)cc2)cc1)N[C@@H]1COc2nc([N+](=O)[O-])cn2C1
[1]
  solubility kinetic: 0.96 µg/mL (≈ 2.01 µM)

## O=C(Cc1ccc(-c2ccc(OC(F)(F)F)cc2)cc1)N[C@@H]1COc2nc([N+](=O)[O-])cn2C1
[1]
  solubility kinetic: 1.8 µg/mL (≈ 3.89 µM)

## O=C(CO[C@@H]1COc2nc([N+](=O)[O-])cn2C1)Nc1ccc(OC(F)(F)F)cc1
[1]
  solubility kinetic: 68 µg/mL (≈ 169 µM)
[2]
  remaining at 1 h: 100%
[3]
  remaining at 1 h: 85%
[4]
  fold change (FC): 0.33

## CN(C(=O)N(C)[C@@H]1COc2nc([N+](=O)[O-])cn2C1)c1ccc(OC(F)(F)F)cc1
[1]
  solubility kinetic: 38 µg/mL (≈ 91.5 µM)

## O=[N+]([O-])c1cn2c(n1)OC[C@@H](NC(=S)Nc1ccc(OC(F)(F)F)cc1)C2
[1]
  solubility kinetic: 12 µg/mL (≈ 29.8 µM)

## O=C(NCc1ccc(OC(F)(F)F)cc1)N[C@@H]1COc2nc([N+](=O)[O-])cn2C1
[1]
  solubility kinetic: 32 µg/mL (≈ 79.7 µM)

## O=C(Nc1ccc(OC(F)(F)F)cc1)O[C@@H]1COc2nc([N+](=O)[O-])cn2C1
[1]
  solubility kinetic: 5.4 µg/mL (≈ 13.9 µM)
[2]
  remaining at 1 h: 88%
[3]
  remaining at 1 h: 89%
[5]
  AUC(0-inf): 28500 ng·h/mL
[6]
  Cmax: 1400 ng/mL
[7]
  half-life: 9.8 h
[8]
  AUC(0-inf): 43300 ng·h/mL
[9]
  Cmax: 3800 ng/mL
[12]
  half-life: 4.1 h
[10]
  Kp: 1.5
[4]
  fold change (FC): 0.39
[11]
  fold change (FC): 0.02

## CN(C(=O)O[C@@H]1COc2nc([N+](=O)[O-])cn2C1)c1ccc(OC(F)(F)F)cc1
[1]
  solubility kinetic: 18 µg/mL (≈ 44.7 µM)
[2]
  remaining at 1 h: 37%
[3]
  remaining at 1 h: 1%
[4]
  fold change (FC): 5.3

## O=C(NCc1ccc(OC(F)(F)F)cc1)O[C@@H]1COc2nc([N+](=O)[O-])cn2C1
[1]
  solubility kinetic: 10 µg/mL (≈ 24.9 µM)

## C[C@]1(COc2ccc(N3CCC(Oc4ccc(OC(F)(F)F)cc4)CC3)cc2)Cn2cc([N+](=O)[O-])nc2O1
[13]
  fold change (FC): 3
[14]
  fold change (FC): 3

## O=C(COc1ccc(OC(F)(F)F)cc1)N[C@@H]1COc2nc([N+](=O)[O-])cn2C1
[1]
  solubility kinetic: 43 µg/mL (≈ 107 µM)

## O=[N+]([O-])c1cn2c(n1)OC[C@@H](NCc1ccc(OC(F)(F)F)cc1)C2
[1]
  solubility kinetic: 131 µg/mL (≈ 366 µM)

## O=[N+]([O-])c1cn2c(n1)OC[C@@H](OCc1ccc(OC(F)(F)F)cc1)C2 [PRETOMANID]
[13]
  fold change (FC): 2
[15]
  logP: 2.52
[16]
  solubility thermodynamic: 30 µM (≈ 10.8 µg/mL)
[17]
  solubility thermodynamic: 30 µM (≈ 10.8 µg/mL)
[18]
  fraction unbound at 10 µM: 0.06
[19]
  Activity: Non-toxic
[20]
  Activity: Non-toxic
[21]
  Activity: Non-toxic
[22]
  Activity: Non-toxic
